Source: PubChem (Broad Institute)
GASC1 inh = inhibitors of GASC-1 (KDM4C) histone demethylase, primary screen, biochemical, single concentration HTS. Lysine-specific demethylase 4C (Homo sapiens), Q9H3R0. GST-KDM4C 2-372, H3K9me3 peptide, LANCE TR-FRET. inhibition, % at 12.5 µM. 0.15% of 96,000 active. AID 720574, 2013;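 active means mean replicate inhibition above about 25%, with at least 55% of replicates also reaching it, limit read from the data, passing the limit was not always enough; inconclusive means only one of those two conditions met; inactive means neither condition met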
Target sequence (Q9H3R0 2-372 limits assumed): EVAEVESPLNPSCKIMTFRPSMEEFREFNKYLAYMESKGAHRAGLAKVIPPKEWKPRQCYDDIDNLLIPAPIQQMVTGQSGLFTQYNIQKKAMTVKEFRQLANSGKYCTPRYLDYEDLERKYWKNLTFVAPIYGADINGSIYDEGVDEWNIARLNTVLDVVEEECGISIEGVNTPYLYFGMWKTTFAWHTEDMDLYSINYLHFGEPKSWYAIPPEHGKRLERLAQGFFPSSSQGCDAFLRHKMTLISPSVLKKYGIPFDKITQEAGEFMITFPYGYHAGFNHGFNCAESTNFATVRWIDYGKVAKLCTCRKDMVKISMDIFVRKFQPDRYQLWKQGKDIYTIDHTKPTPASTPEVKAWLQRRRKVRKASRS
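Test system – GST-tagged GASC-1 (JMJD2C) catalytic fragment, aa 2-372 · Medium – HEPES buffer, pH 7.5, plus ascorbate · Reagent – H3K9me3 peptide with Fe(II)/2OG · Compound – one test concentration per compound · Timing – 30 min reaction, 60 min detection, RT · Technique – TR-FRET with Eu antibody and ULight streptavidin, EDTA stop · Read-out basis – inhibition from TR-FRET ratio decrease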
IDH1 mut inh = inhibitors of IDH1 R132H reductase, primary screen, biochemical, plate reader, single point; diaphorase/resazurin fluorescence, 60 min; Isocitrate dehydrogenase [NADP] cytoplasmic (Homo sapiens), O75874; 0.18% of 70,000 active; inhibition, % at 10 µM; in the data active means inhibition above about 34%; inconclusive means no clear call, values can overlap the other calls; inactive means below about 11%;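 further: 0% = DMSO and 100% = no enzyme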
* hit, by the source's call; ! = not active in a repeat. Compounds with a hit are over-represented: about 0.19% of the library has one in this group of screens.

How did CN(C)C(=O)C[C@H]1C[C@@H]2c3cc(NC(=O)Nc4ccccc4)ccc3O[C@@H]2[C@H](CO)O1 do in these assays?
GASC1 inh: 3; IDH1 mut inh: 0

What do the screens show for `CCC(=O)N[C@@H]1CC[C@H](CCn2cc(-c3cccc(OC)c3)nn2)O[C@@H]1CO`?
GASC1 inh: 29*; IDH1 mut inh: 0

What do the screens show for `C[C@H]1CN([C@@H](C)CO)S(=O)(=O)c2ccc(C#CC3CCCCC3)cc2O[C@H]1CN(C)C(=O)Cc1ccncc1`?
GASC1 inh: -1

Results for COc1ccc2[nH]cc(CCNC(N)=O)c2c1 ?
IDH1 mut inh: 0

Results for O=C(O)CNC(=O)C1COc2ccccc2O1 (centres undefined) ?
IDH1 mut inh: 0

How did C[C@H](CO)N1C[C@H](C)[C@H](CN(C)C(=O)c2cccnc2)Oc2cc(C#CC3CC3)ccc2S1(=O)=O do in these assays?
GASC1 inh: 2; IDH1 mut inh: 0

What do the screens show for `CCNC(=O)c1c(NC(=O)COc2cccc3ccccc23)sc2c1CCCC2`?
IDH1 mut inh: 0

What do the screens show for `COc1ccc(/C=C2\Oc3cc(O)cc(O)c3C2=O)cc1O`?
IDH1 mut inh: 0

How did CN(C)C(=O)C[C@@H]1C[C@H]2c3cc(NC(=O)C4CCC4)ccc3O[C@H]2[C@H](CO)O1 do in these assays?
GASC1 inh: 36*; IDH1 mut inh: 52*

What do the screens show for `O=C(Nc1cnn(Cc2ccc(Cl)cc2Cl)c1)C1CC(c2cccc(Br)c2)=NO1` (centres undefined)?
IDH1 mut inh: 0

How did C[C@@H]1CN([C@@H](C)CO)S(=O)(=O)c2ccc(C#Cc3ccncc3)cc2O[C@H]1CN(C)S(=O)(=O)c1ccccc1 do in these assays?
GASC1 inh: -7; IDH1 mut inh: 0

How did COC(=O)[C@H]1[C@H]2C[C@H]3c4[nH]c5ccccc5c4CCN3C[C@H]2CC[C@@H]1O do in these assays?
IDH1 mut inh: 0

Results for CCCNC(=O)Nc1ccc2c(c1)OC[C@@H](C)N(C(=O)C1CCC1)C[C@@H](C)[C@@H](OC)CN(C)C2=O ?
GASC1 inh: 62*; IDH1 mut inh: 85*

How did O=C1Oc2cc(O)cc(O)c2[C@@H](c2ccc(O)cc2)[C@H]1[C@H]1C(=O)Oc2cc(O)cc(O)c2[C@H]1c1ccc(O)cc1 do in these assays?
IDH1 mut inh: 52*

What do the screens show for `CO[C@@]12[C@@H]3NC3CN1C1=C(C(=O)C(N)=C(C)C1=O)[C@@H]2COC(N)=O` (some centres undefined)?
IDH1 mut inh: 0

How did Cc1cccc(NC(=O)c2cc(NC(=O)CCC(=O)O)ccc2N2CCOCC2)c1 do in these assays?
IDH1 mut inh: 0

What do the screens show for `N#Cc1ccc(-c2ccc(C3[C@@H]4CN(C(=O)c5ccncc5)C[C@H]3N4)cc2)cc1` (some centres undefined)?
GASC1 inh: 39*!

Results for Cc1ccc(S(=O)(=O)NCC[C@H]2CC[C@@H](NC(=O)c3cccc(F)c3)[C@@H](CO)O2)cc1 ?
GASC1 inh: 44*; IDH1 mut inh: 1

Results for O=C(CSc1nnnn1C1CCCCC1)Nc1ccccc1[N+](=O)[O-] ?
IDH1 mut inh: -1

How did CCn1c(SCC(=O)Nc2cccc(F)c2)nnc1-c1ccc(C)cc1 do in these assays?
IDH1 mut inh: 0

Results for Cc1ccc(S(=O)(=O)NCC[C@@H]2CC[C@@H](NC(=O)c3cccc(F)c3)[C@@H](CO)O2)cc1 ?
GASC1 inh: 0; IDH1 mut inh: -1

How did C[C@@H]1CN([C@@H](C)CO)C(=O)c2cc(NC(=O)CCC(F)(F)F)ccc2O[C@@H](C)CCCCO[C@@H]1CN(C)Cc1ccncc1 do in these assays?
GASC1 inh: -1

How did C[C@H]1CN([C@@H](C)CO)S(=O)(=O)c2ccc(C#Cc3ccncc3)cc2O[C@@H]1CN(C)S(=O)(=O)c1ccccc1 do in these assays?
GASC1 inh: 28*; IDH1 mut inh: 12

What do the screens show for `O=C(O)C[C@@H]1C[C@@H]2c3cc(NC(=O)CC4CC4)ccc3O[C@@H]2[C@H](CO)O1`?
GASC1 inh: 1; IDH1 mut inh: -1

What do the screens show for `COC(=O)c1cc(NC(=O)C(C)N(c2ccc(C)cc2)S(C)(=O)=O)ccc1Cl` (centres undefined)?
IDH1 mut inh: 0

Results for O=C(Nc1ccc(Cl)cc1)N[C@H]1CC[C@@H](CCNC(=O)c2ccccc2F)O[C@H]1CO ?
IDH1 mut inh: -1

What do the screens show for `COc1ccc(N(CC(=O)Nc2cccc([N+](=O)[O-])c2C)S(C)(=O)=O)cc1Cl`?
IDH1 mut inh: 0

Results for Cc1nnc(SCC(=O)Nc2cc(Cl)ccc2Cl)s1 ?
IDH1 mut inh: -1

How did Cc1ccc(NC(=O)c2c(NC(=O)CN3CCOCC3)sc3c2CCC3)c(C)c1 do in these assays?
IDH1 mut inh: 0

Results for COc1ccc(CCN2C(=O)C(C)SC2c2cccnc2)cc1 (centres undefined) ?
IDH1 mut inh: -1
